Compound activity as filed in PubChem.
HCV core dimer: blocks dimerization of HCV core protein; 300,000 compounds, 0.33% hits; inhibition, % at 5 µM; TR-FRET GST/Flag-core106 dimerization, 1536-well; AID 1899;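 active means inhibition above the mean of all tested compounds plus 3 SD, set per screening campaign, cut at about 45% in these data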
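Material: GST/Flag-tagged HCV core106 proteins. Incubation: 4 h, 22.5 °C incubation. Read-out basis: inhibition (%) from 671 over 617 nm ratio. Measured by: TR-FRET, excitation 340 nm, emission 617 and 671 nm.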
PP1 counter: counter-screen for PP5 inhibitors: inhibitors of human PP1-alpha; purified PP1alpha, OMFP fluorescence; inhibition, % at 6.7 µM; 320,000 compounds, 0.9% hits;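 active means inhibition above the mean inhibition of all tested compounds plus 3 SD, computed separately for each screening campaign, cut at about 15% in these data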
ZTA DNA inh: ZTA (EBV) inhibition in EBNA-1 counter-screen; P03206; ZTA-DNA binding, fluorescence polarization; inhibition, % at 11 µM; 320,000 compounds, 0.15% hits; AID 2234; in the data active means inhibition above about 33%
EBNA-1 inh: blocks EBNA-1 binding to DNA | inhibition, % at 14.8 µM | EBNA-1 DNA binding, fluorescence polarization | 300,000 compounds, 0.34% hits; in the data active means inhibition above about 28%
PP5 primary: PP5 (human) phosphatase inhibition; P53041; purified PP5c, OMFP substrate fluorescence; inhibition, % at 6.7 µM; 320,000 compounds, 0.18% hits;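 active means inhibition above the campaign's mean inhibition across all tested compounds plus 3 SD, cut at about 9.5% in these data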;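 further: 0% = DMSO only and 100% = 100 µM cantharidin control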
Target sequence (P53041 whole entry, looked up): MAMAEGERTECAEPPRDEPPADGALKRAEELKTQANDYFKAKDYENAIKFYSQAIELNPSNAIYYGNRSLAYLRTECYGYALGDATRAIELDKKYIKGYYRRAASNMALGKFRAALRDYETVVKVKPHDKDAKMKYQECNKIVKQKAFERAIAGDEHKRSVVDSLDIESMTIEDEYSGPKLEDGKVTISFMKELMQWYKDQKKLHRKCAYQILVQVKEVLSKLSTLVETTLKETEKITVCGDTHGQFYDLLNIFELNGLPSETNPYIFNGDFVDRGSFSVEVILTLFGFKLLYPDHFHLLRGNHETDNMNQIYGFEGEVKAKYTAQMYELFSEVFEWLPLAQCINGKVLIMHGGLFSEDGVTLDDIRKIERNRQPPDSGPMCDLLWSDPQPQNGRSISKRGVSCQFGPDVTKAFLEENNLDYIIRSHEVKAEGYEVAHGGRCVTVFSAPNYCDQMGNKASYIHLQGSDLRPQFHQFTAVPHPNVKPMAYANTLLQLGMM
ZTA inh confirm: EBV ZTA DNA binding inhibition, confirmation. Zta-ZRE DNA binding, fluorescence polarization. 320 compounds, 30% hits. shares compounds with ZTA DNA inh. inhibition, % at 11.1 µM;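 active means mean inhibition across triplicate runs above the hit threshold derived for the original primary screen, cut at about 33% in these data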;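 further: 0% = Zta with DMSO and 100% = wells lacking Zta protein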
EBNA-1 counter: EBNA-1 DNA binding inhibition, counter-screen for ZTA; shares compounds with ZTA DNA inh; fluorescence polarization; inhibition, % at 14.8 µM; 320 tested, under 10 active; AID 2362; call rule not given here
* = called active by the depositor; . = no result shown; ! = not active in a repeat. This is a sample that favours compounds with a hit; in the whole collection about 1.7% have one here.

SMILES	HCV core dimer	PP1 counter	ZTA DNA inh	EBNA-1 inh	PP5 primary	ZTA inh confirm	EBNA-1 counter
Cc1ccc(NC(=O)CSCC#N)cc1	3	-5	34*	7	-2	-14	-9
O=C(/C=C/c1ccccc1)Nn1c(-c2cccs2)nc2ccccc2c1=O	-2	2	-26	4	4	.	.
Cc1ccc(NC(=O)CCc2nnc(SCC(=O)Nc3ccccc3C)n2C)cc1Cl	4	5	69*	-14	5	6	-1
COc1ccc(/C=C/C(=O)N(C)c2ccccc2C(=O)O)cc1	0	-1	18	4	-1	.	.
CN(C)N=Nc1ccc(S(N)(=O)=O)cc1	-1	-4	-2	-1	-2	.	.
CC(=O)O/C(=C\c1cn(C(C)=O)c2ccccc12)C(=O)O	-1	-5	158*	1	0	5	-1
O=C(O)c1ccc(-c2ccc(/C=c3/sc4nc5ccccc5n4c3=O)o2)cc1Cl	10	-4	34*	-5	2	53*	-4
CN(C)c1ccc(N=C/C=C2\N(C)c3ccccc3C2(C)C)cc1	-34	1	163*	6	4	2	-2
Cc1cccc(CCNC(=O)c2nnc(Cc3ccc(Cl)cc3)o2)c1	6	-1	-3	-4	5	.	.
CN1CCC(OC(c2ccccc2)c2ccccc2)CC1	7	-4	60*	7	-1	13	7
Cn1c(SCC(=O)N2CCN(c3ccccc3)CC2)nnc1-c1ccncc1	-1	-3	38*	-9	0	-1	4
CCOc1ccc(NC(=O)CSc2nccn(-c3ccc4c(c3)OCCO4)c2=O)cc1	5	0	47*	4	-1	4	2
CC(C)c1[nH]nc2c1C(Cc1ccccc1)C(C#N)=C(N)O2 (stereo not given)	-2	0	17	2	2	.	.
CCOC(=O)NN1C(=O)c2ccccc2NC1c1ccc(N(C)C)cc1 (stereo not given)	3	-3	33*	-4	-2	6	0
O=C(NC(=S)Nc1ccccc1[N+](=O)[O-])c1ccccc1Cl	2	-2	3	3	2	.	.
Cn1c(N)c(C(=O)NCc2ccccc2)sc1=S	4	-2	8	4	0	.	.
COCCn1c(=NC(=O)C2COc3ccccc3O2)sc2cc(S(N)(=O)=O)ccc21 (stereo not given)	-1	-1	1	-10	0	.	.
Cc1ccccc1NC(=S)NCCc1ccccn1	-2	3	2	12	-1	.	.
O=C(Nc1cccc(C(=O)N2CCCCCC2)c1)c1ccco1	-5	-3	40*	1	1	-2	-3
CCCCC1(C)NC(=O)N(CC(=O)Nc2ccc(S(=O)(=O)N3CCOCC3)cc2)C1=O (stereo not given)	5	1	47*	16	-1	-1	-5
OCCN(CCO)CC(O)Cn1c2ccccc2c2ccccc21 (stereo not given)	5	-2	61*	-4	3	9	7
COc1ccc(/C(C)=N/Nc2ccc(C(=O)O)cc2)c(OC)c1	-15	-1	2	6	0	.	.
CCNc1c([N+](=O)[O-])c(=O)oc2ccccc12	0	5	35*	4	-3	-9	-4
O=C(c1ccccc1)N1CCN(S(=O)(=O)c2ccccc2)CC1	-2	-2	-1	4	2	.	.
CCOC(=O)c1cnc(SCc2ccccc2)nc1N	4	2	-12	-9	1	.	.
SMILES	HCV core dimer	PP1 counter	ZTA DNA inh	EBNA-1 inh	PP5 primary	ZTA inh confirm	EBNA-1 counter
COc1cccc(CN2CC(C(=O)NCc3cccc(N4CCCC4)c3)CCC2=O)c1 (stereo not given)	11	7	16	-4	2	.	.
C=CCOC(=O)C1=C(C)NC(SC)=C(C#N)C1c1cccs1 (stereo not given)	3	-1	-8	-19	2	.	.
CCOC(=O)c1c(-c2ccc(OC)cc2)csc1/N=C/C1=C(O)CCCC1=O	-5	5	-17	0	3	.	.
Cc1ccc(C(=O)O)cc1N1C(=O)c2cccc3c([N+](=O)[O-])ccc(c23)C1=O	-15	-1	39*	9	1	35*	0
CC(=O)Nc1cccc(NC(=O)COc2ccccc2C)c1	1	0	94*	0	2	-5	0
CCCn1c(N2CCC(Cc3ccccc3)CC2)nc2c1c(=O)[nH]c(=O)n2C	27	0	0	-4	5	.	.
Cc1ccsc1/C=N/n1c(-c2ccccn2)n[nH]c1=S	-16	6	-32	-3	1	.	.
Cc1ccc([N+](=O)[O-])cc1NC(=O)C1CCN(S(C)(=O)=O)CC1	-1	1	49*	-6	2	-3	-12
COc1ccc(/C=C/C(=O)NC2CCN(Cc3ccccc3)CC2)cc1OC	-5	1	-17	-1	-1	.	.
CCOc1ccc2c(=O)c(Oc3ccccc3)c(C)oc2c1	13	0	139*	-16	2	-6	-10
CCO[C@@H]1OC(C(=O)N2CCN(Cc3ccccc3)CC2)=C[C@H](c2coc3ccccc3c2=O)[C@H]1CCCO	4	-1	-8	12	0	.	.
C=CCn1c(SCC(=O)Nc2ccc(F)cc2F)nc2c([nH]c3ccccc32)c1=O	13	-1	21	3	2	.	.
O=C(O)c1ccc(N/N=C/C2=C(N3CCOCC3)C(=C\c3ccccc3)/CC2)cc1	10	5	69*	14	2	6	5
Cc1nc2ccccc2n1CCC(=O)Nc1cccc(F)c1	-1	-2	4	-5	2	.	.
Cc1cc(Cl)ccc1NC(=O)CN1CCN(C(=O)c2ccco2)CC1	-2	1	0	7	-1	.	.
O=S(=O)(Nc1cccc(-c2cn3c(n2)SCC3)c1)c1ccc(F)cc1F	13	-5	3	-16	5	.	.
CCc1ccc(CNC(=O)C2CC(=O)N(C3CCCC3)C2)cc1 (stereo not given)	-14	-8	3	-6	-9	.	.
CCOC(=O)C(C)Sc1ncc(-c2ccccc2)cn1 (stereo not given)	-2	0	79*	-2	3	-2	-9
COC(=O)C(CCSC)NC(=O)c1cc2c(n(-c3ccccc3)c1=O)CC(C)(C)CC2=O (stereo not given)	-1	-1	0	3	0	.	.
Cc1ccc(NC(=O)c2cc(-c3ccccc3)nn2-c2ccccc2)cc1	4	-4	4	-5	4	.	.
